These results are taken from PubChem BioAssay.

The nature of assay [1]: Her2 expression decrease, cell viability multiplex – SKBR3 breast tumor cells, AlphaScreen, ATP viability, primary screen (AID 461;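 active = Her2 level under about 52% in both replicate screens, with viability over 70% of control, limit read from the data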;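 for Her2 level: lower value means less Her2 protein in the cells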;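 for viability: percent of carrier control wells set as 100% viability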). Conditions: SKBR3 Her2 protein level, 18-24 h, measured here: SKBR3 viability, ATP luminescence, at 10 µM. In general terms: Bead proximity is the source of the signal in Alpha formats.
Assay [2] addresses Receptor tyrosine-protein kinase erbB-2 (Homo sapiens) (UniProt P04626). Described as above. Conditions: 18-24 h, at 10 µM, stronger effect = lower value.
Assay [3] can be described thus: reduced viability of SK-BR-3 breast cancer cells – cell-based, 24 h, human, pilot screen (AID 572;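 active = viability at or below 10% of carrier control in both of two separate runs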;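 note: compound exposure lasted between 18 and 24 h rather than exactly 24 h; 100% = carrier-treated control wells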). The settings on record: SK-BR-3 viability, CellTiter-Glo luminescence, at 10 µM, stronger effect = lower value.
A short description of assay [4]: HUVEC growth inhibition – cell-based, human, primary screen (AID 575;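 active = viability at or below 30% in both replicate assays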;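 note: 100% = median of untreated cell wells with 0.1% DMSO on each plate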). The settings on record: HUVEC proliferation, CellTiter-Glo luminescence, 72 h; at 10 µM; stronger effect = lower value. In outline: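 Material: primary human umbilical vein endothelial cells / Schedule: 72 h exposure, 37 °C, 5% CO2, 30 min RT equilibration / Signal: ATP-based CellTiter-Glo luminescent read / Read-out basis: percent of median DMSO-control luminescence / Control set: 32 DMSO-only cell-control wells (high), 32 MePR drug-control wells (low) per plate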
(Cellular ATP, detected with luciferase, serves as a proxy for viable cell number.)

Assay [5] is described as follows: H69AR cell proliferation blockers – human, duplicate replicates, primary screen (AID 580;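 active = viability at or under a set limit in both replicates, limit being median viability minus 3 SD, cut at about 48% in these data, passing the limit was not always enough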;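 note: 100% = mean luminescence of untreated wells and 0% = no signal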). Conditions: H69AR lung tumor cells viability, ATP luminescence, 72 h; at 10 µM; stronger effect = lower value.
Assay [6] is described as follows: MRP1 drug-resistance reversers in H69AR cells – cell-based, doxorubicin co-treatment, pilot screen (AID 601;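 active = viability loss from added drug above about 55%, and viability with drug at most 40%, in both replicates, limit read from the data, passing the limit was not always enough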). The settings on record: CellTiter-Glo, 72 h, at 10 µM; for differential viability (reversal): stronger effect = higher value.
Assay [7] can be described thus: yeast transport mutant growth inhibition pilot in 384-well plates, post-Golgi transport modulator project (AID 636; in the data active = inhibition above about 31%). The settings on record: absorbance 615 nm, about 18 h, stronger effect = higher value.
Assay [8] in a line: growth suppression of yeast trafficking mutant, preliminary HTS, modulators of trafficking downstream of Golgi apparatus project, 1536-format plate, OD 615 nm (AID 637). The settings on record: yeast transport mutant growth, absorbance 615 nm, 18 h; stronger effect = higher value.
[9] abbreviates: H69AR cells + 2 uM doxorubicin, measured here: viability with 2 uM doxorubicin, stronger effect = lower value.
[10] abbreviates: H69AR cells, compound alone cytotoxicity.

Activity calls are given as the source filed them. Cut-off read from the data, not from the text of the source, unless noted: active = inhibition above about 30%; inactive = the rest.

Sequence of Receptor tyrosine-protein kinase erbB-2 (Homo sapiens) (P04626 whole entry, looked up): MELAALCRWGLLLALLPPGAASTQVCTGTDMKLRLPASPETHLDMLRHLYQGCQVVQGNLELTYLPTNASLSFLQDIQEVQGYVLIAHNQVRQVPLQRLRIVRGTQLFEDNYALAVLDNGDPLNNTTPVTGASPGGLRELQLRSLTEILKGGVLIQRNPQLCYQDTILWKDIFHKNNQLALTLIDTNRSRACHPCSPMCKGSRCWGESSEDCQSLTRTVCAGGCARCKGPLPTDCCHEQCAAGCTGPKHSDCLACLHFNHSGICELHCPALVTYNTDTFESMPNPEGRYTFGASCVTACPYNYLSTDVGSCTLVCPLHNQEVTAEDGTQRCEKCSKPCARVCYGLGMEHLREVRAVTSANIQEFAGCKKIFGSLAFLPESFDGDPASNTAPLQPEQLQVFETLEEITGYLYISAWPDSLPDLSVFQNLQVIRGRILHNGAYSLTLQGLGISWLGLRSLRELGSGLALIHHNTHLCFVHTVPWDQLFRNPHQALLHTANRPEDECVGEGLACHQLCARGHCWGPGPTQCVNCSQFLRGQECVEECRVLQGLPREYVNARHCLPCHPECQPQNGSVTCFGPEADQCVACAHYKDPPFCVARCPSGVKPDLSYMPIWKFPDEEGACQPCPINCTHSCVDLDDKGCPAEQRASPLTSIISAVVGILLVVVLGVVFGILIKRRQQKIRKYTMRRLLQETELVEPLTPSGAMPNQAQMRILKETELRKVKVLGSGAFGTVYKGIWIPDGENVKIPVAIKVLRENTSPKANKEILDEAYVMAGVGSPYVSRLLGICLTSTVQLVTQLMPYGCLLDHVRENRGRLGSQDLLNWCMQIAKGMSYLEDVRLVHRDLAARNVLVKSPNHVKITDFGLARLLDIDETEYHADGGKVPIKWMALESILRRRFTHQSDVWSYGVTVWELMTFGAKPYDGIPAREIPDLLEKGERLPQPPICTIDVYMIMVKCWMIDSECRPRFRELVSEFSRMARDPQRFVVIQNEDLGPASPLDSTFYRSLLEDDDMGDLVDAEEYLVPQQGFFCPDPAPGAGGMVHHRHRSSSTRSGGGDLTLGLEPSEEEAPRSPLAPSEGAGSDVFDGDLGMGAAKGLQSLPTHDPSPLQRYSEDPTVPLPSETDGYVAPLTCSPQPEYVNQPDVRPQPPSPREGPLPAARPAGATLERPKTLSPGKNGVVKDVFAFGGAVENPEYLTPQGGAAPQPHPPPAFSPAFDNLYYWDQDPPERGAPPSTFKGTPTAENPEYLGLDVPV

On to `COC(=O)CSc1nc2sc3c(c2c(=O)n1C1CCCCC1)CCN(C)C3`, for which the viability (commonly a read-out of living cells in per cent, often relative to untreated cells) in assay [1] was 102%; in assay [3], 102% (inactive); in assay [4] it was 84.7% (inactive); in assay [5], 95% (inactive); in assay [6] (setting [9]), 92.1%; in assay [6] (setting [10]), 95%. Further, the Her2 level in assay [2] is 75.5% (inactive). Also, the differential viability (reversal) in assay [6] (H69AR cells + 2 uM doxorubicin) is 2.91% (inactive). Besides, the inhibition (commonly the change of the read-out against control, counted positive when it falls) in assay [7] was -5.66% (inactive); in assay [8] it was 1.83% (inactive).

Turning to `O=C(CCn1c(=O)oc2ccccc21)NCCN1CCc2ccccc2C1`, the viability is 77% in assay [1]; 77% (inactive) in assay [3]; 95.2% (inactive) in assay [4]; 94.4% (inactive) in assay [5]; 78.4% in assay [6] (setting [9]); 94.4% in assay [6] (setting [10]). Also, the Her2 level in assay [2] was 79% (inactive). In assay [6] (H69AR cells + 2 uM doxorubicin), the differential viability (reversal) is 16% (inactive). The inhibition in assay [7] was -2.24% (inactive); in assay [8], 3.02% (inactive).

As for `COc1ccc(-c2cn3cc(C)ccc3n2)cc1OC`, the viability was 108% in assay [1]; 108% (inactive) in assay [3]; 91.5% (inactive) in assay [4]; 63.7% (inactive) in assay [5]; 63.1% in assay [6] (setting [9]); 63.7% in assay [6] (setting [10]). In addition, the Her2 level in assay [2] is 88% (inactive). Further, the differential viability (reversal) in assay [6] (H69AR cells + 2 uM doxorubicin) was 0.63% (inactive). In addition, the inhibition in assay [7] is -5.26% (inactive); in assay [8], -1.64% (inactive).

`CCOC(=O)CSc1nnc(CNC(=O)c2cccs2)n1-c1cc(OC)ccc1OC`: the viability in assay [1] is 96.5%; in assay [3], 96.5% (inactive); in assay [4] it was 113% (inactive); in assay [5], 99.3% (inactive); in assay [6] (setting [9]) it was 88.3%; in assay [6] (setting [10]) it was 99.3%. In addition, in assay [2], the Her2 level was 94% (inactive). Moreover, the differential viability (reversal) in assay [6] (H69AR cells + 2 uM doxorubicin) was 11.1% (inactive). The values for the inhibition in assay [7] and in assay [8] were -6.32% (inactive) and -0.55% (inactive), respectively.

As to `NC(=O)C1(N2CCCCC2)CCN(CC(=O)Nc2cc(Cl)ccc2Cl)CC1`, the viability is 105% in assay [1]; 105% (inactive) in assay [3]; 81.6% (inactive) in assay [4]; 91.8% (inactive) in assay [5]; 103% in assay [6] (setting [9]); 91.8% in assay [6] (setting [10]). Also, the Her2 level in assay [2] is 91.5% (inactive). The differential viability (reversal) in assay [6] (H69AR cells + 2 uM doxorubicin) is -11.5% (inactive). For the same molecule, the results for the inhibition in assay [7] and in assay [8] were -1.6% (inactive) and 2.79% (inactive), respectively.

On to `Cc1ccc(S(=O)(=O)N2CCN(C(=O)CN3CCOCC3)C2C(C)C)cc1` (stereo not given), for which the viability was 99.5% in assay [1]; 99.5% (inactive) in assay [3]; 102% (inactive) in assay [4]; 104% (inactive) in assay [5]; 94.5% in assay [6] (setting [9]); 104% in assay [6] (setting [10]). Moreover, the Her2 level in assay [2] is 102% (inactive). For the same molecule, the differential viability (reversal) in assay [6] (H69AR cells + 2 uM doxorubicin) is 9.15% (inactive). Moreover, the inhibition in assay [7] was -2.86% (inactive); in assay [8] it was -2.54% (inactive).

Turning to `CC1c2nc3ccccc3n2C(CC(=O)NCc2ccccn2)C(=O)N1Cc1ccccc1` (stereo not given), the viability in assay [1] was 110%; in assay [3], 110% (inactive); in assay [4] it was 96.3% (inactive); in assay [5], 92.8% (inactive); in assay [6] (setting [9]), 85.5%; in assay [6] (setting [10]) it was 92.8%. Besides, the Her2 level in assay [2] was 72% (inactive). For the same molecule, the differential viability (reversal) in assay [6] (H69AR cells + 2 uM doxorubicin) was 7.24% (inactive). The inhibition was -1.58% (inactive) in assay [7] and 1.59% (inactive) in assay [8].

With `CCCCOc1ccccc1NC(=O)c1ccco1`, the viability is 87% in assay [1]; 87% (inactive) in assay [3]; 76.6% (inactive) in assay [4]; 62.9% (inactive) in assay [5]; 77.3% in assay [6] (setting [9]); 62.9% in assay [6] (setting [10]). The Her2 level in assay [2] was 93% (inactive). Moreover, the differential viability (reversal) in assay [6] (H69AR cells + 2 uM doxorubicin) was -14.4% (inactive). Moreover, the values for the inhibition in assay [7] and in assay [8] were -0.93% (inactive) and -0.16% (inactive), respectively.

In the case of `CC1(C)NC(=O)N(CC(O)COc2ccc(-c3ccccc3)cc2)C1=O` (stereo not given), the viability was 101% in assay [1]; 101% (inactive) in assay [3]; 74.3% (inactive) in assay [4]; 96.7% (inactive) in assay [5]; 93.5% in assay [6] (setting [9]); 96.7% in assay [6] (setting [10]). Moreover, in assay [2], the Her2 level is 102% (inactive). Besides, the differential viability (reversal) in assay [6] (H69AR cells + 2 uM doxorubicin) is 3.21% (inactive). Further, the inhibition in assay [7] is -2.24% (inactive); in assay [8], -4.83% (inactive).

Take `CCOC(=O)CN1C2=NCCN2c2ccccc21`: the viability is 89.5% in assay [1]; 89.5% (inactive) in assay [3]; 96.1% (inactive) in assay [4]; 99% (inactive) in assay [5]; 88.1% in assay [6] (setting [9]); 99% in assay [6] (setting [10]). The Her2 level in assay [2] was 82% (inactive). Besides, in assay [6] (H69AR cells + 2 uM doxorubicin), the differential viability (reversal) was 10.9% (inactive). Further, the inhibition is -2.63% (inactive) in assay [7] and -4% (inactive) in assay [8].

As to `O=C(NCc1ccco1)c1c2c(nc3ccccc13)CCC2`, the viability was 108% in assay [1]; 108% (inactive) in assay [3]; 82.4% (inactive) in assay [4]; 80.7% (inactive) in assay [5]; 77.5% in assay [6] (setting [9]); 80.7% in assay [6] (setting [10]). In addition, in assay [2], the Her2 level was 80% (inactive). In addition, the differential viability (reversal) in assay [6] (H69AR cells + 2 uM doxorubicin) was 3.16% (inactive). Moreover, the inhibition in assay [7] was -6.4% (inactive); in assay [8], 3.23% (inactive).

For `O=S(=O)(Cc1ccccc1)N1CCN(Cc2ccccc2)CC1`, the viability in assay [1] was 84.5%; in assay [3], 84.5% (inactive); in assay [4], 87.3% (inactive); in assay [5], 95.5% (inactive); in assay [6] (setting [9]), 79.9%; in assay [6] (setting [10]) it was 95.5%. Further, the Her2 level in assay [2] was 109% (inactive). For the same molecule, the differential viability (reversal) in assay [6] (H69AR cells + 2 uM doxorubicin) is 15.5% (inactive). Besides, the inhibition in assay [7] is -0.13% (inactive); in assay [8], 0.95% (inactive).

As for `CC(=O)Nc1ccc(NC(=O)C(C)Oc2ccccc2F)cc1` (stereo not given), the viability in assay [1] is 102%; in assay [3], 102% (inactive); in assay [4], 113% (inactive); in assay [5], 103% (inactive); in assay [6] (setting [9]) it was 84%; in assay [6] (setting [10]) it was 103%. Besides, the Her2 level in assay [2] is 102% (inactive). Moreover, the differential viability (reversal) in assay [6] (H69AR cells + 2 uM doxorubicin) is 18.8% (inactive). The results for the inhibition in assay [7] and in assay [8] were -5.97% (inactive) and -2.22% (inactive), respectively.

On to `CCOCC(=O)Nc1nc2ccc(OC)cc2s1`, for which the viability is 107% in assay [1]; 107% (inactive) in assay [3]; 93.9% (inactive) in assay [4]; 90.4% (inactive) in assay [5]; 81.5% in assay [6] (setting [9]); 90.4% in assay [6] (setting [10]). Further, the Her2 level in assay [2] is 102% (inactive). Moreover, the differential viability (reversal) in assay [6] (H69AR cells + 2 uM doxorubicin) is 8.94% (inactive). The inhibition was 0.79% (inactive) in assay [7] and 5.57% (inactive) in assay [8].
